TRPC4 agonist = activators of mouse TRPC4 channel | Q9QUQ5 | HEK293 TRPC4beta/mu-opioid, Fluo4 calcium fluorescence; stronger effect = higher value | B-score at 10 µM | 0.49% of 310,000 active | AID 2237;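 active means B-score above 5 SD of library B-scores, and initial fluorescence ratio not above library mean plus 5 SD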;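 further: positive B-score marks a calcium rise read as TRPC4 activation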
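Incubation: 45 min room-temperature Fluo4 loading, 110 s read / System: HEK293 cells stably co-expressing mouse TRPC4beta and mu-opioid receptor / Signal: Fluo4 fluorescence, kinetic / Control set: buffer (low) and maximal DAMGO (high) / Measure: integrated baseline-normalised fluorescence ratio, converted to per-well B score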
TRPC4 inh = blocks the mouse TRPC4 cation channel; 0.39% of 300,000 active; B-score at 10 µM; Q9QUQ5; HEK293 TRPC4beta/mu-opioid, DAMGO-evoked Fluo4 calcium flux; stronger effect = lower value; AID 2247;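 active means B-score over 3 SD under the library average, no early fluorescence shift, positive overall ratio signal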
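Test system – stable TRPC4beta/mu-opioid receptor HEK293 cells · Probe or stimulus – DAMGO, a submaximal dose followed by a maximal one · Dosing – one concentration per compound · Signal – Fluo4 calcium fluorescence by kinetic imaging, 5 s 1 Hz baseline · Evaluation – per-well B score of integrated baseline-normalized Fluo4 ratio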
TRPC6 inhibitor = inhibitors of mouse TRPC6 channel. Q61143. HEK293-TRPC6, membrane potential dye, ACh-evoked depolarization; stronger effect = lower value. B-score at 10 µM. 1.1% of 310,000 active. AID 2553;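 active means B-score under library mean minus 3 SD, initial fluorescence not abnormally high, positive integrated signal ratio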;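 further: B-score derived from integrated fluorescence ratio over the kinetic read; more negative B-score means stronger inhibition of depolarization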
Target sequence (Q61143 whole entry, looked up): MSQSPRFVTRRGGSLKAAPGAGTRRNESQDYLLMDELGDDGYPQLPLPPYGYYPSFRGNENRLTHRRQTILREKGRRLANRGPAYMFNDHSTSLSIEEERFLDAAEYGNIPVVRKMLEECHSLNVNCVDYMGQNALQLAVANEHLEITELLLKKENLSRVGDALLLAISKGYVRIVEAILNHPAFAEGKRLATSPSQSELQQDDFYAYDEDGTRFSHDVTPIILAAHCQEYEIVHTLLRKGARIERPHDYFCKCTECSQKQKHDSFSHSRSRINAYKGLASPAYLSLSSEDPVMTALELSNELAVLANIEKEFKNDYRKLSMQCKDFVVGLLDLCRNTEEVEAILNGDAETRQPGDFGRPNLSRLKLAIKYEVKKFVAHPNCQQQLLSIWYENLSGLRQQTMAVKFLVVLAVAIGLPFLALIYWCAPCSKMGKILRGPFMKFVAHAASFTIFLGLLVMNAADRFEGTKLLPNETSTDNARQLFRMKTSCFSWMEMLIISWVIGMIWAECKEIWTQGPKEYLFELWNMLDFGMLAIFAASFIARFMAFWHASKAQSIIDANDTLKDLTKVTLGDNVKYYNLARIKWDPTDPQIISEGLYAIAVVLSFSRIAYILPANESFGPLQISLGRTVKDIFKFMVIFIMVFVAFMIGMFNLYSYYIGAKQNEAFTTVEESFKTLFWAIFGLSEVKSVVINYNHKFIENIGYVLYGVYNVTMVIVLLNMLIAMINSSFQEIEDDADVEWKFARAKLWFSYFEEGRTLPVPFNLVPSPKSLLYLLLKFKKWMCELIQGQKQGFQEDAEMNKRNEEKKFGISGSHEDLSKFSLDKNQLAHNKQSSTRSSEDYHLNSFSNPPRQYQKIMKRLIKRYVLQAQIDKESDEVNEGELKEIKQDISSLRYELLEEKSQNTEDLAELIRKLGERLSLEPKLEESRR
Yeast superoxide = yeast age-related superoxide inhibition as caloric restriction mimetic; S. cerevisiae aged cells, superoxide DHE fluorescence; stronger effect = lower value; AID 2690; 0.18% of 330,000 active; superoxide response (% of plate mean), % at 10 µM;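 active means superoxide response under a set limit, about three screen SD below normal, cut at about 65% in these data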;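 further: yeast aged for seven days with compound at 30 °C before DHE staining; 100% = average MFI of all compound-treated wells on the plate with controls excluded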
TRPC6 activator = activators of mouse TRPC6 channel | HEK293-TRPC6 membrane potential dye fluorescence; stronger effect = higher value | B-score at 10 µM | 0.13% of 310,000 active;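 active means B-score of the integrated fluorescence ratio above library mean plus 3 SD, and starting fluorescence ratio within library mean plus 5 SD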;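 further: higher score means more depolarization so channel activation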
TRPC4 PAM = allosterically enhances the mouse TRPC4 cation channel; Q9QUQ5; HEK293 TRPC4beta/mu-opioid, DAMGO EC20, Fluo-4 Ca2+ flux; stronger effect = higher value; B-score at 10 µM; 0.42% of 310,000 active; AID 2227;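 active means B-score of calcium response area above 5 SD of library B-scores, with initial fluorescence ratio within 5 SD of library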;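 further: B-score of integrated fluorescence ratio over time as area under calcium response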
An asterisk follows results filed as active; i = inactive; x = not tested or not shown. Most compounds without a hit are left out; they make up all but 2.3% or so of the library.

SMILES	TRPC4 agonist	TRPC4 inh	TRPC6 inhibitor	Yeast superoxide	TRPC6 activator	TRPC4 PAM
CC(C)CCn1nnnc1C(c1ccccc1)N1CCC(C(N)=O)CC1 (centres undefined)	i	i	i	115	i	i
CN1CCN(c2ccc(C(F)(F)F)cc2NC(=O)Nc2ccccc2)CC1	105*	i	i	82	i	17*
Cn1nnnc1SCCNCC#Cc1ccccc1	i	i	i	97	i	i
Cc1ccccc1Cn1c(CN2CCc3ccccc3C2)nc2c1c(=O)n(C)c(=O)n2C	52*	i	i	84	i	119*
CCCCc1nc(N2CCOCC2)c(C#N)c2c1CCCC2	i	-6*	i	109	i	i
CC[C@@H](C)[C@H](NC(=O)Cc1c(C)c2c(cc(C)c3c(C)coc32)oc1=O)C(=O)O	i	i	i	108	i	i
CN1/C(=C\C(=O)C[n+]2ccc3ccccc3c2)C(C)(C)c2ccccc21	i	-6*	i	x	i	i
CCOC(=O)c1sc(NC(=O)CSc2ccccn2)c(C#N)c1C	i	i	i	93	i	i
Cc1ccc2c(c1)C(c1ccccc1)N(C(=O)c1ccccc1)CC(=O)N2 (centres undefined)	i	i	i	95	i	i
O=C(CC1=NCCNC(c2ccccc2)C1)c1ccccc1O (centres undefined)	i	i	i	73	i	10*
Cc1ccc(C)c(OCC(O)CN2CCN(CCN3C(=O)c4cccc5cccc(c45)C3=O)CC2)c1 (centres undefined)	i	i	-5.1*	88	i	i
CNc1c([N+](=O)[O-])cnn1-c1cccc(Cl)n1	i	i	i	107	i	i
CC(C)c1ccc(S(=O)(=O)N2CCN(C(=O)C3CCCCC3)CC2)cc1	i	i	i	95	i	i
CS(=O)(=O)N1CCN(c2c(Cl)cccc2[N+](=O)[O-])CC1	i	i	i	89	i	i
O=C(NCc1ccccc1)C1=C[C@H](c2ccc3c(c2)OCO3)C[C@H](OCc2ccc(CO)cc2)O1	211*	-6*	i	99	i	i
CCOC(=O)c1c(O)c2ccccc2n(-c2ccccc2)c1=O	i	i	i	90	i	i
CC1(C)CC(=O)C(C(C2=C(O)CC(C)(C)CC2=O)c2ccc(Br)s2)C(=O)C1 (centres undefined)	i	i	i	113	i	10*
C#CCOCCOCCOCCNc1nc(N2CCN(C(=O)[C@H](C)n3cc(CCCN=C(N)N)nn3)CC2)nc(N2CCN(C(=O)[C@H](Cc3ccc(O)cc3)n3cc(CCO)nn3)CC2)n1	i	i	i	x	i	i
COc1ccccc1N1CCN(c2ncc(C(=O)N3CCN(c4cccc(Cl)c4)CC3)c3ccccc23)CC1	i	i	i	105	i	21*
Cc1ccc(-c2ccc(/C=C/C(=O)c3ccccc3)o2)cc1	i	i	i	87	i	i
Cc1nc(N2CCN(C)CC2)c2c3c(sc2n1)CCCC3	i	i	-5.4*	101	i	i
CC(C)NC(=O)Nc1cccc2c1O[C@H](CN(C)C(=O)NC(C)C)[C@@H](C)CN([C@H](C)CO)C2=O	x	x	x	98	x	x
CC(C)(CO)NC(=O)c1ccc2c(c1)C(=O)c1ccccc1-2	i	i	i	105	i	11*
O=C(NC(Nc1nc2ccc([N+](=O)[O-])cc2s1)(C(F)(F)F)C(F)(F)F)c1ccccc1Cl	i	i	-6.9*	90	14*	i
CCOc1ccc(C(=O)Cn2cnnc2C#N)cc1	i	i	i	96	i	i
SMILES	TRPC4 agonist	TRPC4 inh	TRPC6 inhibitor	Yeast superoxide	TRPC6 activator	TRPC4 PAM
COc1ccccc1C(=O)C1CCCN(Cc2cccc3nccnc23)C1 (centres undefined)	i	i	i	109	i	i
CCOC(=O)C1(Cc2ccccc2C)CCCN(C(=O)c2sccc2C)C1 (centres undefined)	i	i	i	96	i	i
Cc1cc(SCC(=O)c2cccc([N+](=O)[O-])c2)nc(=O)[nH]1	i	i	i	91	i	41*
Cc1nn(Cc2c(Cl)cccc2Cl)c(C)c1NC(=O)c1cn(-c2ccccc2)nc1-c1ccccc1	i	i	i	103	i	i
Cc1oc(-c2ccccc2F)nc1CS(=O)(=O)CC(=O)NCCCN1CC(C)CC(C)C1 (centres undefined)	57*	i	i	96	i	i
CNc1nc(SCc2ccccc2Cl)nc2c1CCCC2	i	-6*	i	104	i	i
Cc1ccc(C)c(NC(=S)NCC(c2ccccc2)N(C)C)c1 (centres undefined)	180*	i	i	99	i	i
CC(C)CNC(C(=O)Nc1ccc([N+](=O)[O-])cc1Br)c1ccccc1 (centres undefined)	i	i	i	100	i	i
COc1cccc(NC(=O)CN(C)C(=O)COc2cc(C)ccc2Cl)c1	i	i	i	82	i	i
O=c1[nH]c2cc(Cl)ccc2n1-c1ccccc1	i	i	i	101	i	i
COCc1c(C(=O)OCC(=O)NCCc2ccc(S(N)(=O)=O)cc2)oc2ccccc12	x	x	x	65*	x	x
CN(Cc1nc(-c2ccccn2)no1)S(=O)(=O)c1ccccc1	x	x	x	104	x	x
COc1ccccc1-n1c(SCC(=O)Nc2cccc(C(=O)O)c2)nnc1-c1ccccc1C	i	i	i	93	i	i
CCOC(=O)CSc1nc2c(sc(=S)n2-c2ccccc2OC)c(=O)n1Cc1ccco1	i	-5*	-5.7*	91	i	i
COc1ccc(CCNC2CCC(c3ccccc3)CC2)cc1 (centres undefined)	104*	i	i	98	i	i
Cc1cc(NC(=O)c2cnn3cccnc23)no1	i	i	i	89	i	i
Brc1ccccc1OCCNCc1ccccc1	i	i	i	90	i	i
O=C(O)c1cccc2c3c([nH]c12)CCCC3	i	i	i	104	i	i
CCn1c(-c2ccc(N)cc2)nc2ccccc21	71*	i	i	101	i	i
